Tests used:
[1] = target: T1, annexin A1 (Mus musculus, UniProt P10107); experiment: SPR, carbohydrates flowed over annexin A1 immobilized on NTA chips; type: binding; conditions: annexin A1 1 µM immobilized
T1 sequence (P10107 1-346): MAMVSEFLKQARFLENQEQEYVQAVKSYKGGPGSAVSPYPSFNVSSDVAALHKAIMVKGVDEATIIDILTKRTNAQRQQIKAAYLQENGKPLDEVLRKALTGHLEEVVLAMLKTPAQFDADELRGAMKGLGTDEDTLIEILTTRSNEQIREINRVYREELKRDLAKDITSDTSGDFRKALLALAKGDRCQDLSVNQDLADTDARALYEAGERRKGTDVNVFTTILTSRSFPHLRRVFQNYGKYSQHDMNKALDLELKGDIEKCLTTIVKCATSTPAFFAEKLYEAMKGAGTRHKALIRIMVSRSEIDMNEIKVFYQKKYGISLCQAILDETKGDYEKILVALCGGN
How it was run: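 The NTA chip was primed with 500 μM NiCl2 in HBS-EP running buffer (10 mM HEPES pH 7.4, 150 mM NaCl, 50 μM EDTA, 0.05% Tween-20), then His-tagged mouse annexin A1 (1 μM) was captured. Test glycans, either free glycosaminoglycans or polyacrylamide-coupled glycans at 5 or 50 μg/mL, or buffer alone, were injected for 3 min in HBS-N with 1 mM CaCl2 and 1 mM MgCl2. After dissociation, the chip was regenerated with 35 mM EDTA.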

[2] = target: T1, annexin A1; experiment: Glycan array; type: binding; conditions: annexin A1-His 0.2 mg/ml, 2 mM CaCl2, 2 mM MgCl2, fluorescence (RFU)
How it was run: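 Recombinant full-length mouse annexin A1 with a C-terminal His6 tag was expressed in E. coli BL21(DE3) with 1 mM IPTG induction, purified on Ni-NTA and dialysed into 20 mM Tris pH 7.9 with 250 mM NaCl. The array was probed with 0.2 mg/mL protein in TBS-CM (pH 7.4) containing 1% BSA and 0.05% Tween-20, for 60 min at room temperature in a humid chamber. Read-out was mean RFU of 6 replicates after dropping the highest and lowest values.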

LacNAc
Binding to annexin A1 immobilized on NTA SPR chip ([1]; carbohydrate flowed over): did not interact

O=C[C@H](O)[C@@H](O)[C@H](O)[C@H](O)C(=O)O [glucuronic acid]
Annexin A1 binding on glycan array [2]: among the best recognized glycans

[3OSO3^−][6OSO3^−]Galβ1-4[6OSO3^−]GlcNAcβ-Sp0 [compound 26]
Annexin A1 binding on glycan array [2]: strongest binder
Annexin A1 binding on glycan array ([2]; listed as [3OSO3^− ][6OSO3^−]Galβ1-4[6OSO3^−]GlcNAcβ): best binder

CO[C@H]1O[C@H](COS(=O)(=O)O)[C@@H](O[C@@H]2O[C@@H](C(=O)O)[C@@H](O[C@H]3O[C@H](COS(=O)(=O)O)[C@@H](O[C@@H]4O[C@H](C(=O)O)[C@@H](O[C@H]5O[C@H](COS(=O)(=O)O)[C@@H](O)[C@H](O)[C@H]5NS(=O)(=O)O)[C@H](O)[C@H]4O)[C@H](OS(=O)(=O)O)[C@H]3NS(=O)(=O)O)[C@H](O)[C@H]2OS(=O)(=O)O)[C@H](O)[C@H]1NS(=O)(=O)O [arixtra, fondaparinux sodium]
Glycosaminoglycan binding to annexin A1 immobilized on NTA SPR chip ([1]; glycosaminoglycans 5 or 50 µg/mL): bound less well
